# Measured values taken from publication PMC5598146 (Toxicology Reports, 2015).
# How the values were obtained:
# [1] = Relative oral bioavailability of sodium, phosphate and hemisulfate salts in rats; format: in vivo, Sprague-Dawley rats; details: single oral 30 mg/kg, male rats
# Outline: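 Male Sprague-Dawley rats, 4/group, received a single 30 mg/kg oral gavage dose in 1% methylcellulose of either parent acid or its sodium, phosphate or sulfate salt. Jugular-catheter blood was drawn at about 15 and 30 min and at 1, 2, 4, 8 and 24 h. Plasma parent was measured by LC/MS/MS with an internal standard. Relative AUClast and Cmax were corrected for molecular-weight differences.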
# [2] = system: S. typhimurium strains TA98 and TA100; assay: Abbreviated Ames; format: cell-based
# Outline: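 Salmonella TA98 and TA100 plate-incorporation assay per OECD 471, run with and without rat liver S9. Test compound and its decarboxylated impurity were tested at concentrations up to and including 5000 µg/plate, with vehicle and positive controls. Revertant colony counts were compared with vehicle control, and bacterial toxicity was recorded.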
Structure (SMILES),Cmax/Equiv. dose [1] [ng/mL/mg/kg],Cmax ([1]; S9632 measured in plasma) [ng/mL],"%Cmax Relative to S9632 ([1]; corrected for molecular weight, 30 mg/kg) [%]",Concentration with cytotoxicity (reduction in the background lawn) ([2]; TA98 and TA100 without metabolic activation) [μg/plate],"Mutagenicity, result ([2]; plate incorporation, up to 5000 μg/plate, ±S9)"
Cc1nc2cccc(OCC(C)(C)C(=O)NC(C)C)c2c(N)c1C(=O)O.Cc1nc2cccc(OCC(C)(C)C(=O)NC(C)C)c2c(N)c1C(=O)O.O=S(=O)(O)O [S1638],1.377,34.80 ± 7.55,106.7,,
"Cc1cc(N)c2c(OCC(C)(C)C(=O)NC(C)C)cccc2n1 [S9379, 4-amino-5-(3-(isopropylamino)-2,2-dimethyl-3-oxopropoxy)-2-methylquinoline]",,,,5000,not mutagenic
